TAAR1 antag: antagonists of human TAAR1. CHO RD-HGA16 TAAR1, Fluo-8 calcium fluorescence, antagonist. inhibition, % at 3 µM. 360,000 compounds, 1.5% hits. AID 624466;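 active = inhibition above a per-plate cutoff, the mean inhibition of test compounds on that plate plus 3 SD, cut at about 49% in these data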;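 note: 0% = DMSO plus EC80 beta-PEA response and 100% = DMSO alone without agonist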
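Material: RD-HGA16 CHO cells with stable hTAAR1 and Gα16; Dosing: single nominal final test compound concentration of 3 µM; Schedule: seeding 17-24 h prior, 75-min 37 °C, 30-min RT dye loading; Detection: kinetic Fluo-8 calcium fluorescence measurement; Measure: % inhibition from peak post-agonist over basal fluorescence ratio; Benchmarks: vehicle and agonist controls.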
CRFBP-R2 block: CRF-BP/CRF-R2 complex antagonism; HEK293 CRF-R2/CRF-BP, CRF-induced calcium fluorescence; inhibition, % at 11.8 µM; 350,000 compounds, 0.59% hits;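 active = inhibition of the ligand-induced calcium signal above about 50% at the single tested concentration, limit read from the data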
ANO1 block: inhibitors of mouse TMEM16A calcium-activated chloride channel. Q8BHY3. HEK293 TMEM16A/YFP iodide influx fluorescence, ionomycin. normalized B-score (activity score, 25-100; higher = stronger inhibition) at 10 µM. 310,000 compounds, 1.2% hits. AID 588511;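 active = ratio plate-corrected score three or more library SD toward inhibition, starting fluorescence score within five deviations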;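 note: score derived from kinetic fluorescence span divided by baseline fluorescence per well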
Target sequence (Q8BHY3 whole entry, looked up): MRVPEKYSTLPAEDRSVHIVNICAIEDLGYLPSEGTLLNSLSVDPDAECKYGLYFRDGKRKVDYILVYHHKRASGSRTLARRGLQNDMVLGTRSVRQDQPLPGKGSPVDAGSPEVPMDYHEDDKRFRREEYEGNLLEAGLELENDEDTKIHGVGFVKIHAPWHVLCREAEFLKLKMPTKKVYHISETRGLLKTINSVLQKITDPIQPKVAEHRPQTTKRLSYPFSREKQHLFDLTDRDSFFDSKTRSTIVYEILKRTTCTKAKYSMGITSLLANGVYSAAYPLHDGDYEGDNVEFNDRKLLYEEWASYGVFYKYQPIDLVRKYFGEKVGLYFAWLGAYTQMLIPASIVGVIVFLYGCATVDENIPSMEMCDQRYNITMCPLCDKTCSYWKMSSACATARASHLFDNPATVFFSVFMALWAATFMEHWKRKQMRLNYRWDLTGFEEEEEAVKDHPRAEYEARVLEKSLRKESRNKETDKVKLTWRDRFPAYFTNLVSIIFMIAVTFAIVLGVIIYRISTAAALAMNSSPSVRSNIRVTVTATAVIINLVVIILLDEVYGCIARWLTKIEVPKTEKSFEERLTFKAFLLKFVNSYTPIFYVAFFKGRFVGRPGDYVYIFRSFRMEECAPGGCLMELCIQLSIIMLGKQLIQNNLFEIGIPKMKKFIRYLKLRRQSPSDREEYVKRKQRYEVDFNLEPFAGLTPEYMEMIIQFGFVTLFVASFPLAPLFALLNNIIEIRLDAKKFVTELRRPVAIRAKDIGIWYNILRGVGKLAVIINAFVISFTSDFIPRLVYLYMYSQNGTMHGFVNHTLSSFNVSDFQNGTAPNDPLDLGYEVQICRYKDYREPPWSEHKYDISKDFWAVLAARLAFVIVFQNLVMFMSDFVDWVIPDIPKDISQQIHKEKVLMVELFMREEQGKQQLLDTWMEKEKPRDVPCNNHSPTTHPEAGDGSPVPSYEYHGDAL
TMEM16A act: activates or potentiates the mouse TMEM16A chloride channel; B-score at 10 µM; Q8BHY3; 340,000 compounds, 0.3% hits; AID 623877; HEK293 TMEM16A/YFP-H148Q/I152L, iodide quench fluorescence; hits give low values;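 active = fluorescence-ratio B-score plate-corrected deviation score at least 3 library SD below zero, with starting fluorescence score within 5 deviations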;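 note: channel opened by trigger with iodide after compound preincubation; score built on the fluorescence ratio of max minus min over baseline; more negative score means more quench and so TMEM16A activation or potentiation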
CRFR2-BP ag: agonists of human CRF-binding protein/CRF-R2 receptor complex. activation, % at 13.2 µM. 350,000 compounds, 0.46% hits. HEK293 CRF-R2/CRF-BP, calcium dye fluorescence (FLIPR); percent of saturating CRF peptide response. AID 588473;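 active = activation of at least 50%, plus an integration ratio under a set limit after plate pattern correction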;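 note: plate controls were neutral control wells without compound for no effect and CRF at EC100 for full effect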
TAAR1 ag: human TAAR1 agonism. Q96RJ0. CHO RD-HGA16 TAAR1, Fluo-8 calcium fluorescence; vehicle wells 0%, saturating PEA agonist 100%. activation, % at 3 µM. 360,000 compounds, 0.99% hits. AID 624467;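 active = activation above the mean activation of all test compounds in the run plus 3 SD, cut at about 38% in these data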
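System: CHO RD-HGA16 cells carrying human TAAR1 plus Gα16; Incubation: 17-24 h seeding, 75 min 37 °C dye, 30 min RT; Measured by: Fluo-8 fluorescence, 5 s baseline then 140 s kinetic read; Control set: DMSO and PEA EC100; Replication: single well for each compound.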
nonsel antag count: nonselective antagonism, TAAR1 counter-screen; shares compounds with TAAR1 antag; counterscreen cell line, calcium fluorescence, antagonist mode; inhibition, % at 3 µM; 2,400 compounds, 77% hits; AID 651780; in the data active = inhibition above about 22%;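 note: CHO-Ga16 host cells stimulated with ATP at an EC80 level; 0% = agonist EC80 plus vehicle and 100% = vehicle without agonist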
TAAR1 antag conf: human TAAR1 antagonism, confirmed; TAAR1-expressing cells, fluorescence antagonist read-out; inhibition, % at 3 µM; shares compounds with TAAR1 antag; AID 651785; 2,400 compounds, 40% hits; in the data active = inhibition above about 49%;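 note: CHO-Ga16 host cells challenged with agonist PEA near its EC80; 0% = agonist at EC80 plus vehicle and 100% = vehicle with no agonist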
Ga16 nonsel ag: nonselective Ga16 agonism, counter-screen; Ga16-expressing cells, calcium fluorescence, agonist counterscreen; shares compounds with TAAR1 antag; 2,400 compounds, 18% hits; AID 651953; activation, % at 3 µM; in the data active = activation above about 12%;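 note: 0% = vehicle wells and 100% = saturating stimulus response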
TAAR1 ag counter: activates human TAAR1 in antagonist counter-screen; hTAAR1 cell line, fluorescence activation, agonist mode; activation, % at 3 µM; AID 651955; shares compounds with TAAR1 antag; 2,400 compounds, 2% hits; in the data active = activation above about 37%;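 note: CHO cells stably expressing TAAR1 with calcium dye readout; 0% = DMSO vehicle and 100% = full agonist response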
* hit, by the source's call; i = inactive; nt = not tested or not shown. Rows were chosen to be rich in hits. Some 3.9% of all compounds tested hit in one or more screens of this group.

SMILES | TAAR1 antag | CRFBP-R2 block | ANO1 block | TMEM16A act | CRFR2-BP ag | TAAR1 ag | nonsel antag count | TAAR1 antag conf | Ga16 nonsel ag | TAAR1 ag counter
Cc1ccc(-c2csc(NC(=O)CN3CC(C)OC(C)C3)n2)cc1 (stereo unspecified) | -15.5 | -13.0 | i | i | 2.7 | -2.6 | nt | nt | nt | nt
O=C(NCCC1CCCCN1S(=O)(=O)c1cccs1)C(=O)NCc1ccccc1 (stereo unspecified) | -8.8 | 2.2 | i | i | -0.9 | -0.3 | nt | nt | nt | nt
C[C@H](CO)N1C[C@H](C)[C@@H](CN(C)Cc2ccccc2)Oc2c(NC(=O)Cc3ccccc3)cccc2C1=O | 68.1* | 8.5 | nt | i | -1.1 | 21.8 | 25.8* | 44.2 | 7.9 | 15.1
Fc1cccc(-c2cc3nc4c(c(N5CCOCC5)n3n2)CCCC4)c1 | 49.2* | -45.2 | i | i | 0.0 | 6.6 | 18.3 | 25.9 | 5.2 | 10.9
COc1cccc(CNc2nc3ccccc3n2C)c1O | -0.1 | 18.5 | i | i | -0.6 | 5.0 | nt | nt | nt | nt
COc1ccc2c(c1)[nH]c1c(=O)n(/N=C/C3C(C)C=C(C)CC3C)c(=O)[nH]c12 (stereo unspecified) | 62.2* | 3.2 | i | i | -2.8 | 17.4 | 21.0 | 41.1 | 6.9 | 8.8
CCOC(=O)c1cc(S(=O)(=O)Nc2ccc(OC)cc2OC)cn1C | -15.1 | 1.0 | i | i | -0.6 | 1.5 | nt | nt | nt | nt
C[C@H](CO)N1C[C@H](C)[C@@H](CN(C)C(=O)Nc2ccc3c(c2)OCO3)Oc2c(NC(=O)Nc3ccc4c(c3)OCO4)cccc2C1=O | 69.4* | 1.4 | nt | i | -1.4 | 23.6 | 31.4* | 53.1* | 8.6 | 8.7
COc1ccc(/C=N\NC(=O)c2cc3c(ccc4ccccc43)o2)cc1O | 56.9* | 4.9 | i | i | 0.2 | 10.4 | 39.5* | 54.6* | 13.0* | 11.8
COc1ccc2cc(Br)ccc2c1CC(=O)NCCCN1CCOCC1 | 7.7 | -10.3 | i | i | 0.1 | -0.8 | nt | nt | nt | nt
O=[N+]([O-])c1cccnc1SCc1c(F)cccc1Cl | 52.4* | 19.6 | i | i | 0.4 | 10.4 | 15.6 | 27.1 | 3.3 | 8.6
Cc1cc(C(=O)NCCN2C(=O)S/C(=C\c3cccs3)C2=O)ccc1[N+](=O)[O-] | 57.2* | 2.0 | i | i | 1.7 | 11.5 | 37.6* | 47.0 | 10.1 | 6.5
Cn1c(NCC2CCCCC2)nc2cc(-c3ccsc3)sc2c1=O | 4.5 | nt | nt | nt | nt | 7.2 | nt | nt | nt | nt
COc1ccc(CCNC(=O)C(C(=O)c2ccc(F)cc2)n2ccccc2=O)cc1OC (stereo unspecified) | -4.2 | 28.7 | i | i | -1.2 | 2.4 | nt | nt | nt | nt
O=C(CNC(=O)c1ccccc1)OCC(=O)N1N=C(c2ccc(Cl)cc2)CC1c1ccco1 (stereo unspecified) | -17.6 | 12.9 | i | i | -2.1 | 11.4 | nt | nt | nt | nt
O=C(CCSc1nc(-c2ccco2)cc(C(F)(F)F)n1)NCCc1ccccc1 | -14.6 | 4.2 | i | i | 2.6 | 1.1 | nt | nt | nt | nt
CCc1c(C(=O)NCCc2ccc(OC)c(OC)c2)[nH]c(C)c1C(C)=O | 4.6 | 12.6 | i | i | -0.4 | 6.5 | nt | nt | nt | nt
Cc1ccc(/C=N/NC(=O)c2ccccc2OCc2cccc(Br)c2)o1 | 58.5* | -20.4 | i | i | 0.1 | 8.5 | 20.5 | 57.8* | 6.5 | 29.4
CC(C)C(=O)Nc1ccc(C(=O)NNC(=S)NC(=O)c2cccs2)cc1 | 6.2 | 12.5 | i | i | -2.4 | -1.0 | nt | nt | nt | nt
C[C@@H]1ON(C)[C@H]2C[C@H]3c4cc(-c5cc6ccccc6o5)ccc4CCN3C[C@@H]12 | -18.8 | nt | nt | nt | nt | 1.7 | nt | nt | nt | nt
COc1cc(NC(=O)c2ccc(-c3cccc(F)c3)o2)ccc1NC(=O)c1ccccc1Cl | 55.4* | -5.8 | nt | i | 1.4 | 8.0 | 22.6* | 37.4 | 3.4 | 1.7
C=CCN1C(=O)NC(c2ccccc2)(C(F)(F)F)S/C1=C(\C#N)c1nnc(N2CCOCC2)n1-c1ccccc1 (stereo unspecified) | 13.2 | -19.3 | i | i | -1.2 | 5.0 | nt | nt | nt | nt
NC(=O)c1ccsc1NC(=O)COC(=O)/C=C/c1ccccc1[N+](=O)[O-] | 77.8* | 2.5 | nt | i | 1.1 | 21.1 | 38.1* | 59.5* | 14.0* | 21.6
O=C(CCCOc1ccc(Cl)cc1Cl)N1CCCc2ccccc21 | 49.9* | 3.0 | 100* | i | 2.3 | 5.9 | 14.0 | 12.2 | 0.4 | -0.8
O=C1/C(=C/Nc2cccc([N+](=O)[O-])c2)CCc2ccccc21 | 51.4* | -17.4 | i | i | -0.9 | -0.3 | 12.5 | 24.2 | 0.6 | -5.1
SMILES | TAAR1 antag | CRFBP-R2 block | ANO1 block | TMEM16A act | CRFR2-BP ag | TAAR1 ag | nonsel antag count | TAAR1 antag conf | Ga16 nonsel ag | TAAR1 ag counter
Cc1ccc(S(=O)(=O)N2CCCOC2CNC(=O)C(=O)NC2CCCCC2)cc1 (stereo unspecified) | 3.7 | 4.8 | i | i | -1.9 | 6.8 | nt | nt | nt | nt
O=C(N/N=C/c1cn(-c2ccccc2)nc1-c1cc2ccccc2o1)c1cccnc1 | 14.4 | -41.6 | i | i | 0.2 | 8.1 | nt | nt | nt | nt
O=C(Nc1ccccc1N1CCOCC1)c1cc(-c2ccco2)nc2ccccc12 | 61.7* | -29.4 | i | i | -0.6 | 17.5 | 29.3* | 48.9* | 7.9 | 8.8
COc1cccc(NC(=O)N2CCN(c3nc(-c4cccc(OC)c4)cs3)CC2)c1 | 73.2* | -11.1 | i | i | -1.6 | 2.6 | 35.0* | 43.3 | 6.8 | 1.1
Oc1ccc(N=Nc2ccc3ccccc3c2)cc1 | 12.8 | 4.7 | i | i | -0.6 | 0.0 | nt | nt | nt | nt
Cc1cc(/C=N/NC(N)=S)c(C)n1-c1ccc(Cl)cc1 | 84.1* | -34.7 | i | i | -1.0 | 4.7 | 2.5 | 82.7* | 16.3* | 17.7

Screening data: PubChem, several laboratories
